From PubChem
STAT1 inh: STAT1 signaling inhibitors, primary screen, cell-based, HTS, luciferase reporter; 200,000 tested, 0.35% active; inhibition, % at 5.5 µM; NIH 3T3 STAT1-luciferase reporter, IFN-gamma, luminescence;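 active means inhibition above a set limit, the mean inhibition across all tested compounds plus 3 SD, cut at about 34% in these data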
STAT3 activator: IL-6 driven STAT3 reporter potentiators, primary screen, U3A cells, luciferase, luminescence, MLSCN library; IL-6 STAT3-luciferase reporter; 100% = signal with IL-6 EC80 alone; AID 871, 2007; 190,000 tested, 0.91% active; activation (% of control), % at 5.6 µM;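 active means activation above the screen-wide mean of compound activation plus 3 SD, cut at about 130% in these data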
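Material: STAT3-luciferase reporter U3A cells; Probe or stimulus: IL-6 (33 ng/mL); Incubation: compound pre-incubation 1 h before IL-6, then 6 h stimulation at 37 °C; Technique: luminescence from STAT3-driven luciferase reporter; Evaluation: % activation versus median of IL-6-stimulated wells; Controls: IL-6-only high control.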
STAT1 activator: STAT1 signaling activators, primary screen, cell-based, HTS, luciferase reporter; NIH 3T3 STAT1-luciferase reporter, IFN-gamma, luminescence; 100% = IFN-gamma alone, no compound; activation (% of control), % at 5.5 µM; 200,000 tested, 2.6% active; AID 932, 2007;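 active means activation above the screen-wide mean activation plus 3 SD, cut at about 130% in these data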
NF-kB expr up: activators of NF-kB expression in neurons, primary screen, cell-based, HTS; human neuronal cells, NF-kB reporter expression; active compounds read high; fold change at 12.5 µM; 190,000 tested, 1.6% active; in the data active means fold change above about 3.3
STAT3 inh-1: IL-6 driven STAT3 reporter inhibitors, primary screen, U3A cells, luciferase, luminescence, MLSCN library | AID 862, 2007 | 190,000 tested, 0.89% active | inhibition, % at 5.5 µM | IL-6 STAT3-luciferase reporter; host cell line lacks STAT1;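 active means inhibition above the mean inhibition across all screened compounds plus 3 SD, cut at about 44% in these data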
APP 5'UTR act: activators of APP 5'UTR luciferase reporter, primary screen, SH-SY5Y cells. SH-SY5Y APP 5'UTR luciferase reporter, luminescence; zero percent = DMSO vehicle wells. activation, % at 2 µM. 190,000 tested, 1% active. AID 1276, 2008;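 active means activation above a set limit, based on mean plus 3 SD of controls, cut at about 140% in these data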
STAT3 inh-2: STAT3 reporter inhibitors, retest of hits, confirmation, U3A cells, luciferase, luminescence; inhibition, % at 5.7 µM; AID 1265, 2008; 1,200 tested, 45% active; IL-6 STAT3 luciferase reporter; cell line lacks STAT1; shares compounds with STAT3 inh-1;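 active means inhibition above the hit cutoff computed for the primary STAT3 screen, cut at about 44% in these data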
NFkB inh STAT3ct: NF-kB reporter inhibitors in human cells, confirmation, counter-screen for STAT3 inhibitor project, cell-based, HEK293T, luciferase, TNF-alpha stimulus; shares compounds with STAT3 inh-1; 1,200 tested, 36% active; TNF-alpha induced; inhibition, % at 5.7 µM; AID 1308, 2008;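 active means inhibition above the mean of solvent-only control wells plus 3 SD, cutoff set per campaign, cut at about 13% in these data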
STAT1 inh STAT3c: STAT1 reporter inhibitors, IFN-gamma induced, confirmation, counter-screen for STAT3 inhibitor project, cell-based, NIH 3T3, luciferase luminescence; inhibition, % at 5.7 µM; 1,200 tested, 27% active; NIH 3T3 STAT1-luciferase reporter; shares compounds with STAT3 inh-1;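 active means inhibition above the mean plus 3 SD of solvent-only control wells, limit set per screening run, cut at about 16% in these data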
Hits are given with their value; . = inactive; / = no result shown. Most compounds without a hit are left out; they make up all but 5.1% or so of the library.

SMILES	STAT1 inh	STAT3 activator	STAT1 activator	NF-kB expr up	STAT3 inh-1	APP 5'UTR act	STAT3 inh-2	NFkB inh STAT3ct	STAT1 inh STAT3c
CCOC(=O)c1sc(NC(=O)C2CC2)cc1C	.	.	.	.	.	.	/	/	/
CCCc1nnc(NC(=O)C(CC)OC(=O)c2cc(C)nc3ccccc23)s1 (stereo not drawn)	.	.	.	.	.	.	/	/	/
Cc1c(CCOC(=O)c2cccc([N+](=O)[O-])c2)sc[n+]1CC(=O)c1ccccc1	.	.	.	.	.	.	/	/	/
COc1ccc(C(=O)N2CCN(c3ccc([N+](=O)[O-])c(NCCc4ccc(OC)c(OC)c4)c3)CC2)cc1	.	.	.	.	70	.	87	42	29
CC(C)COc1ccc(-c2nnc(-c3ccco3)o2)cc1	.	.	.	4.3	63	187	.	.	.
CCN(CC)S(=O)(=O)c1ccc(N(C)Cc2cccnc2)nc1	.	.	.	.	.	.	/	/	/
O=C(Nc1ccc(-c2nc3cccnc3s2)cc1)C1CCCO1 (stereo not drawn)	.	.	.	.	84	.	66	16	.
CCOC(=O)c1sc2nc(CC(=O)OC)nc(NCc3ccc(Cl)cc3)c2c1C	.	.	.	.	44	.	50	.	.
Nc1nc(Nc2ccccc2)nc2ccccc12	.	.	.	5.5	57	155	.	.	.
CC(=O)N1CCN(c2ccc(NC(=O)COc3ccc(Cl)cc3Cl)cc2)CC1	.	.	.	.	60	.	.	.	.
Cc1ccc2cc(CCNC(=O)c3ccc(C)c([N+](=O)[O-])c3)c(=O)[nH]c2c1	.	.	.	.	.	.	/	/	/
O=C(Nc1ccncc1)c1ccc2c(c1)C(=O)N(C1CCCCC1)C2=O	.	.	.	.	75	.	66	.	.
Cc1ccc(Cn2ncc3c(N4CCN(Cc5ccc(Cl)cc5)CC4)ncnc32)cc1	.	.	.	.	53.9	.	48.8	25.0	.
CN(CCCC(=O)Nc1ccncc1)S(=O)(=O)c1ccc(Cl)cc1	.	.	.	.	47	.	.	.	21
Cc1cccc(OCCN2CSC(=S)N(C)C2)c1	.	.	.	.	.	.	/	/	/
COCCN(Cc1cc2cc(C)ccc2nc1Cl)C(=O)Nc1ccccc1OC	.	.	.	.	.	.	/	/	/
CSc1nncn1/N=C/c1ccc([N+](=O)[O-])cc1	.	.	.	.	.	.	/	/	/
COc1ccc(C2OC(=O)CC2C(=O)NCc2ccccc2Cl)cc1OC (stereo not drawn)	.	.	.	.	.	.	/	/	/
CCN(CC)C(=O)Cn1c(=O)n(-c2ccc(CC(=O)NCc3ccccc3)cc2)c(=O)c2sccc21	.	.	.	.	.	.	/	/	/
N#Cc1c(NC(=O)CSc2ncn[nH]2)sc2c1CCCC2	.	.	.	.	60	/	57	18	.
Cc1nc(NC(=O)/C=C/c2ccco2)sc1C	.	.	144	.	45	.	.	.	.
Cc1ccc(C)c(C(=O)COc2ccc(C)nc2[N+](=O)[O-])c1	.	.	.	.	.	.	/	/	/
Cn1c(CN2CCCCC2)nc2cc(NC(=O)c3cccc(Br)c3)ccc21	.	.	.	.	63	.	51	.	.
Cc1cccc(C)c1NC(=S)N(c1ccccc1)C(C)C	.	.	.	.	.	.	/	/	/
CC(C)(C)C(=O)CSc1nc(N)cc(=O)[nH]1	.	.	.	.	.	.	/	/	/
SMILES	STAT1 inh	STAT3 activator	STAT1 activator	NF-kB expr up	STAT3 inh-1	APP 5'UTR act	STAT3 inh-2	NFkB inh STAT3ct	STAT1 inh STAT3c
O=C(Nc1nc(-c2ccccn2)cs1)c1ccco1	.	.	.	.	.	.	/	/	/
COc1ccc(NC(=O)c2cncc(Br)c2)cc1S(N)(=O)=O	.	.	.	.	.	.	/	/	/
COc1ccc2c(c1OC)C(=O)N1c3cccc(Cl)c3C(=O)OC21 (stereo not drawn)	.	.	.	.	.	.	/	/	/
CN(C)S(=O)(=O)c1cccc(NC(=O)COC(=O)c2cn(-c3ccccc3)nc2-c2ccccc2)c1	.	.	.	.	.	.	/	/	/
Clc1ccc(CSc2ncnc3nc[nH]c23)cc1	.	.	.	.	.	.	/	/	/
Cc1cc(C(=O)CSc2nc(N)cc(=O)[nH]2)c(C)n1CCc1ccc(F)cc1	.	.	.	.	46	.	.	.	.
CCOC(=O)c1c(C)[nH]c(C(=O)COC(=O)CNC(=O)c2ccc(Cl)cc2Cl)c1C	.	.	.	.	.	.	/	/	/
CCCCS/C(N)=N/N=C/c1ccccc1O	.	.	.	.	.	/	/	/	/
COC(=O)c1ccccc1NC(=O)CNc1cc(OC)c(OC)cc1C	.	.	.	.	51	.	65	18	26
Cc1cccc(NC(=O)/C(C#N)=C\c2cc(C)n(-c3ccc(C(=O)O)cc3)c2C)c1	.	.	.	.	.	.	/	/	/
CCc1nnc(NC(=O)c2ccc(OC)cc2)s1	.	.	.	4	57	.	.	.	.
Cc1noc(C)c1COC(=O)c1ccc(S(=O)(=O)N2CCCCC2)cc1	.	.	.	.	.	.	/	/	/
O=C(Nc1cc(S(=O)(=O)N2CCCCC2)ccc1Cl)c1ccccc1NS(=O)(=O)c1ccc(F)cc1	.	.	.	.	51	.	.	18	29
Clc1ccc(-c2nnc(NC3=NCCCCC3)o2)cc1	.	.	.	.	80	152	48	19	.
CCN1CCN(S(=O)(=O)c2cc(OCC(=O)NC3CCCCC3)c(C)cc2Cl)CC1	.	.	.	.	77	.	57	19	.
CCCC(=Nc1ccccc1OC)C1=C(O)CC(c2ccccc2)CC1=O (stereo not drawn)	.	.	.	.	.	.	/	/	/
Cc1sc2ncnc(N3CCN(CCOc4ccc(Cl)cc4)CC3)c2c1C	.	.	.	.	76	.	77	25	20
NC(=O)c1ccccc1N/C=C/C(=O)c1ccc(Cl)cc1Cl	.	.	.	5.9	62	174	.	.	.
Cn1c(=O)n(C)c2cc([N+](=O)[O-])c(N3CCN(C(=O)c4ccccc4Cl)CC3)cc21	.	.	.	.	63	.	.	.	.
